# Screening results: PubChem, several laboratories
# KCNK3 inh = human KCNK3 channel inhibitors, primary screen, CHO cells, FluxOR thallium flux, B-score. Potassium channel subfamily K member 3 (Homo sapiens), O14649. FluxOR fluorescence; hits give low values. B-score at 10 µM. hit rate 0.84% among 340,000. AID 602410, 2012;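 active = B-score under library mean minus 4 SD, starting fluorescence ratio at most library mean plus 5 SD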;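 note: more negative B-score means stronger inhibition of thallium flux through KCNK3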
# Target sequence (O14649 whole entry, looked up): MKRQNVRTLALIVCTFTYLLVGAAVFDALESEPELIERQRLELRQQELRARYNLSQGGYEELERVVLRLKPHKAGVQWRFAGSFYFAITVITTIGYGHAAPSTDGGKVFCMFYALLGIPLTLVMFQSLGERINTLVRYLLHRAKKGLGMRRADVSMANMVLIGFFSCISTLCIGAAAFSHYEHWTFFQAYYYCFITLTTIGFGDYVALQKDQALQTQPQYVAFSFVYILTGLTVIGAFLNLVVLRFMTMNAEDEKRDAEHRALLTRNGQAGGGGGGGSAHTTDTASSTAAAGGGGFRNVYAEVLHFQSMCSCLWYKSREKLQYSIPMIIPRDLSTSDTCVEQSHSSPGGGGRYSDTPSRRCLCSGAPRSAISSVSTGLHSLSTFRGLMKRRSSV
# hERG protect = hERG rescue from dofetilide block, primary screen, cell-based, CHO-hERG, FluxOR thallium flux, dofetilide IC70 | hit rate 0.51% among 310,000 | dofetilide IC70 present | activation (rescue from dofetilide block), less the hit threshold, % at 10 µM | Voltage-gated inwardly rectifying potassium channel KCNH2 (Homo sapiens), Q12809;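 active = activation above the mean of controls blocked by dofetilide plus 5 SD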;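 note: thallium influx through hERG after potassium depolarization seen as dye fluorescence rise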
# KCNK9 block = KCNK9 potassium channel inhibitors, primary screen, HEK293 cells, thallium flux. Potassium channel subfamily K member 9 (Homo sapiens), Q9NPC2. FluxOR thallium flux fluorescence; hits give low values. B-score at 10 µM. hit rate 1.2% among 310,000;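 active = ratio B-score over 3 SD below the library mean, with starting fluorescence within 5 SD of its mean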;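 note: negative B-score means less thallium flux so channel inhibition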
# KCC2 mod = KCC2 cotransporter modulators, thallium flux, primary screen, cell-based, HEK293 KCC2, FluoZin-2 fluorescence, MLSMR; KCC2 cells, thallium flux FluoZin-2 fluorescence; B-score of Tl+ flux slope (higher = more flux/activation; lower = inhibition) at 10 µM; hit rate 2.2% among 190,000; AID 1456, 2008;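 active = thallium flux slope and its plate-corrected score both differing from the plate sample mean at a set confidence after two filtering rounds, in either direction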;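 note: slope of fluorescence scaled to starting intensity during 10 to 20 s after thallium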
# KCNQ1 pot = potentiators or activators of KCNQ1 channel, primary screen, cell-based, thallium flux, high-throughput. hit rate 0.35% among 310,000. B-score at 10 µM. CHO-K1 KCNQ1, thallium flux FluxOR fluorescence; hits give high values;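 active = fluorescence ratio B-score, a plate-corrected score, at least three library SD, with initial intensity B-score within 5 SD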
#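 Material: CHO-K1 cells stably expressing KCNQ1. Medium: assay buffer for compound exposure, DMSO matched across wells. Reagent: K+/Tl+ depolarizing stimulus. Compound dosing: single-concentration screen. Times: 37 °C overnight plating, 90-min dark dye load, 20-min compound pretreatment. Technique: FluxOR Tl+ flux fluorescence.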
# KCNQ1 block = inhibitors of human KCNQ1 channel, primary screen, cell-based, thallium flux, high-throughput; Potassium voltage-gated channel subfamily KQT member 1 (Homo sapiens), P51787; CHO-K1 KCNQ1, FluxOR thallium flux fluorescence; hits give high values; B-score at 10 µM; hit rate 1.3% among 310,000; AID 2642, 2010;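 active = compounds whose thallium flux B-score, printed positive for inhibition, exceeds three library SD while starting fluorescence stays within three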;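 note: channel opened by potassium depolarization with thallium stimulus after 20 min compound exposure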
# An asterisk follows results filed as active; i = inactive; . = not tested or not shown; ! = not active in a repeat. In the library only some 4.1% were active in any assay of this set; here they are far more common.
SMILES,KCNK3 inh,hERG protect,KCNK9 block,KCC2 mod,KCNQ1 pot,KCNQ1 block
Cc1cccc(OCC(=O)NC(=S)NNC(=O)c2ccncc2)c1,i,-9.8,i,.,i,i
Cc1c(C#N)c2ccccc2n1C,i,-7.9,i,0.035,i,i
O=C(c1ccc([N+](=O)[O-])cc1)N(Cc1ccccc1)c1ccccn1,i,-0.7,i,-1.98,i,i
Cc1cc(NC(=O)COC(=O)CC2CCCC2)c([N+](=O)[O-])cc1C,i,-16.9,i,.,i,i
CC1CCCCC1NC(=O)CCNC(=O)N1CC(=O)Nc2ccccc21 (centres undefined),i,-5.3,i,.,i,i
CCOc1ccccc1C=C1SC(=S)N(CC)C1=O,-9.66*,.,.,.,.,.
CN(C(=O)c1ccc(C(=O)N(C)C2CCCCC2)cc1)C1CCCCC1,.,.,.,-0.707,.,.
CC(OC(=O)C1CC1)C(=O)Nc1cc(Cl)cc(Cl)c1 (centres undefined),-8.71*,.,.,.,.,.
Cc1nc2c(sc3nc(N4CCOCC4)c4c(c32)CC(C)(C)OC4)c(-c2ccccc2)c1C(=O)O,i,-14.9,i,-0.704,i,i
CN1Cc2sc(N)c(C#N)c2CC1(C)C,i,-8.2,i,-0.429,i,i
COC(=O)CC(NC(=O)C1CC1)c1ccc2c(c1)OCO2 (centres undefined),i,-9.1,i,0.805,i,i
COc1ccccc1-c1cnnc(N/N=C/c2ccc(-c3cccc(Br)c3)o2)n1,i,-6.4,-6.82*,1.04,i,i
COc1ccc(NC2CCCN(C(=O)c3ccc(C)nc3)C2)cc1 (centres undefined),i,-11.6,i,.,i,i
CCCCCCCCCCCCCCCC[n+]1ccc(C(N)=O)cc1,i,.,.,1.97,.,.
COc1ccccc1/C=C1\SC(=S)N(CCC(=O)NNC(=O)c2ccccc2O)C1=O,i,-27.9,i,.,i,6*
COc1ccc(C(F)(F)F)cc1N/C=C/c1nnnn1-c1ccc(C)cc1,i,-11.6,-6.72*,0.242,i,i
O=C1NCCN(Cc2cccc(Oc3ccccc3)c2)C1CC(=O)N1CCCCO1 (centres undefined),i,-3.8,i,.,i,i
Cc1cc(C=C2C(=O)c3ccccc3C2=O)c(C)n1-c1ccc(Cl)cc1,i,-8.6,-7*,.,i,i
O=C(CNC(=O)c1ccc(Cl)cc1)OCC(=O)c1ccccc1,i,-4.1,i,.,i,i
CC(C)CC(=O)NC(=S)Nc1ccc(N2CCOCC2)c(Cl)c1,i,-10.1,i,1.72,i,i
COC(=O)c1cc2ccsc2n1Cc1nc(-c2cccc(Cl)c2)oc1C,i,-1.4,-7.33*,-0.168,i,i
CCOC(=O)c1c(NC(=O)c2ccc(C)cc2)sc2c1CC(C)(C)OC2,i,-6.8,i,0.0924,i,8*
CCCCCCCCNC(=O)/C(C#N)=C/c1ccccc1[N+](=O)[O-],i,-11.7,i,-0.577,i,7*
COc1ccc(NC(=O)CSc2ccc(-c3cccs3)nn2)c(OC)c1,i,-8.8,i,1.09,i,i
Cc1cc(OCC(=O)NNC(=S)NC(=O)c2cccs2)ccc1Cl,i,-19.9,i,.,15*,i
SMILES,KCNK3 inh,hERG protect,KCNK9 block,KCC2 mod,KCNQ1 pot,KCNQ1 block
Cc1ccc(/C=c2/sc3n(c2=O)CCCN=3)o1,i,-14.1,i,-0.519,i,6*
C=C(C)COc1ccc(-c2nc(N)ncc2Oc2ccccc2OC)c(O)c1,-9.22*,.,.,-0.6,.,.
COc1cc(SC)ccc1C(=O)OC(C)C(=O)NC1CCCC1 (centres undefined),i,.,.,-0.617,.,.
CCOC(=O)C1=C(C)NC(=O)NC1/C(C)=C/c1ccccc1 (centres undefined),i,-8.1,i,0.491,i,i
Cc1ccc(N2CC(C(=O)Oc3cccc(N4C(=O)CCC4=O)c3)CC2=O)cc1 (centres undefined),i,-11.5,i,7.07*,i,i
OC(CNCC(c1ccco1)N1CCCCC1)c1ccccc1 (centres undefined),i,5.9*,i,.,i,i
O=C(c1cc2nc(-c3cccs3)cc(C(F)(F)Cl)n2n1)N1CCCc2ccccc21,i,-8.1,-6.72*,.,i,i
CCOC(=O)c1ccc(C(=O)OCC)nc1,i,-11.5,i,-1.08,i,i
COc1ccc(/C=N/NC(=O)c2ccc(O)cc2)cc1CN1CCCc2ccccc21,i,-9.6,-7.91*,1.1,i,i
O=[N+]([O-])c1ccc(C2CC(c3ccccc3)=Nc3ccccc3S2)cc1 (centres undefined),i,-9.1,-7.93*,0.477,i,i
Cc1ccc(N=Cc2c(O)n(-c3cc(Cl)ccc3N3CCOCC3)c(=O)c3ccccc23)cc1C,i,-8.8,i,-0.081,i,10*
Cn1cc(CN2CCC(O)CC2)c(-c2ccc(Oc3ccccc3)cc2)n1,i,-8.9,i,-1.78,i,i
CN(CC(=O)Nc1cccc(F)c1)CC(=O)Nc1cccc2ccccc12,-10.9*,.,.,.,.,.
Nc1c(S(=O)(=O)c2ccccc2)c2nc3ccccc3nc2n1Cc1ccco1,i,-14.5,i,.,i,i
Cc1ccc2c(CC(=O)N(C)c3c(N)n(Cc4ccccc4)c(=O)[nH]c3=O)coc2c1,i,-10.3,i,.,i,i
CCCCNC(=S)NC(=O)c1ccccc1Br,i,-0.1,i,34.7*,i,i
CCCCn1c(NC(=O)c2ccc(Br)o2)c(S(=O)(=O)c2ccccc2)c2nc3ccccc3nc21,i,-17.1,i,-1.77,i,12*
CC1(C)CC(=O)CC(=NCC(=O)O)C1,i,4.7*,i,0.792,i,i
Cc1cc(C)c2[nH]c(=O)c(CN(Cc3ccc4c(c3)OCO4)Cc3nnnn3C3CCCC3)cc2c1,i,-13.7,-13.1*,-0.0876,i,i
